Results published in ChEMBL document CHEMBL1649256, “Comparison of assessment of oxygen consumption, Etest, and CLSI M38-A2 broth microdilution methods for evaluation of the susceptibility of Aspergillus fumigatus to posaconazole” (2009).

Assays:
Assay type in all cases: functional
Aspergillus fumigatus [1] = test: Antimicrobial activity against Aspergillus fumigatus isolate 50 by oxygen consumption method
Aspergillus fumigatus [2] = test: Antimicrobial activity against Aspergillus fumigatus isolate 22 by CLSI M38-A2 broth microdilution method
Procedure, shortened: (§1)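 Reference broth microdilution per CLSI M38-A2. MIC read as absence of visible growth at 48 h. C. parapsilosis ATCC 22019 and C. krusei ATCC 6258 QC strains run in each test session.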

Aspergillus fumigatus [3] = test: Antimicrobial activity against Aspergillus fumigatus isolate 30 after 48 hrs by Etest; conditions: isolate 30, 48 h
Procedure, shortened: (§2)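 Etest strips on RPMI 1640 agar with 2% glucose, pH 7.0, run per manufacturer's instructions. Incubated at 35°C; MIC read at 48 h.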

Aspergillus fumigatus [4] = test: Antimicrobial activity against Aspergillus fumigatus isolate 9 by CLSI M38-A2 broth microdilution method
Aspergillus fumigatus [5] = test: Antimicrobial activity against Aspergillus fumigatus isolate 25 after 24 hrs by Etest; conditions: isolate 25, 24 h
Procedure, shortened: (§3)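 Etest strips on RPMI 1640 agar with 2% glucose, pH 7.0, run per manufacturer's instructions. Incubated at 35°C; MIC read at 24 h.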

Aspergillus fumigatus [6] = test: Antimicrobial activity against Aspergillus fumigatus isolate 34 after 48 hrs by Etest; conditions: isolate 34, 48 h
Procedure, shortened: (§4)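 Posaconazole Etest strips on RPMI 1640 agar with 2% glucose, pH 7.0, run per the strip maker's instructions. Incubated at 35°C. MIC read at 24 h and at 48 h, matching the time in each line.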

Aspergillus fumigatus [7] = test: Antimicrobial activity against Aspergillus fumigatus isolate 13 after 24 hrs by Etest; conditions: isolate 13, 24 h
Procedure, shortened: (§5)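 Posaconazole Etest strips placed on RPMI 1640 agar with 2% glucose, pH 7.0, and run per the strip maker's instructions. Incubation at 35°C, with the MIC read at 24 h and at 48 h.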

Aspergillus fumigatus [8] = test: Antimicrobial activity against Aspergillus fumigatus isolate 33 after 24 hrs by Etest; conditions: isolate 33, 24 h; procedure, shortened: as §4
Aspergillus fumigatus [9] = test: Antimicrobial activity against Aspergillus fumigatus isolate 22 after 48 hrs by Etest; conditions: isolate 22, 48 h; procedure, shortened: as §2
Aspergillus fumigatus [10] = test: Antimicrobial activity against Aspergillus fumigatus isolate 15 after 24 hrs by Etest; conditions: isolate 15, 24 h; procedure, shortened: as §5
Aspergillus fumigatus [11] = test: Antimicrobial activity against Aspergillus fumigatus isolate 9 after 24 hrs by Etest; conditions: isolate 9, 24 h
Aspergillus fumigatus [12] = test: Antimicrobial activity against Aspergillus fumigatus isolate 19 after 24 hrs by Etest; conditions: isolate 19, 24 h; procedure, shortened: as §5
Aspergillus fumigatus [13] = test: Antimicrobial activity against Aspergillus fumigatus isolate 7 by oxygen consumption method
Aspergillus fumigatus [14] = test: Antimicrobial activity against Aspergillus fumigatus isolate 33 by oxygen consumption method
Procedure, shortened: (§6)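 Conidial suspension in RPMI 1640 broth, tested at two posaconazole levels (0.25 and 2 μg/ml). Agitated for 12 h at 37°C in a biological oxygen monitor. MIC derived from continuous monitoring and quantification of the available oxygen.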

Aspergillus fumigatus [15] = test: Antimicrobial activity against Aspergillus fumigatus isolate 23 by oxygen consumption method
Procedure, shortened: (§7)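 Conidial suspension in RPMI 1640 broth, 1.5 ml, with two drug concentrations (0.25 and 2 μg/ml). Tubes agitated 12 h at 37°C in a biological oxygen monitor. Available oxygen monitored continuously and quantified to assign the MIC.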

Aspergillus fumigatus [16] = test: Antimicrobial activity against Aspergillus fumigatus isolate 11 after 24 hrs by Etest; conditions: isolate 11, 24 h; procedure, shortened: as §5
Aspergillus fumigatus [17] = test: Antimicrobial activity against Aspergillus fumigatus isolate 43 after 24 hrs by Etest; conditions: isolate 43, 24 h; procedure, shortened: as §4
Aspergillus fumigatus [18] = test: Antimicrobial activity against Aspergillus fumigatus isolate 18 after 24 hrs by Etest; conditions: isolate 18, 24 h; procedure, shortened: as §5
Aspergillus fumigatus [19] = test: Antimicrobial activity against Aspergillus fumigatus isolate 49 after 24 hrs by Etest; conditions: isolate 49, 24 h
Aspergillus fumigatus [20] = test: Antimicrobial activity against Aspergillus fumigatus isolate 43 after 48 hrs by Etest; conditions: isolate 43, 48 h; procedure, shortened: as §4
Aspergillus fumigatus [21] = test: Antimicrobial activity against Aspergillus fumigatus isolate 36 after 24 hrs by Etest; conditions: isolate 36, 24 h; procedure, shortened: as §4
Aspergillus fumigatus [22] = test: Antimicrobial activity against Aspergillus fumigatus isolate 21 after 24 hrs by Etest; conditions: isolate 21, 24 h; procedure, shortened: as §3
Aspergillus fumigatus [23] = test: Antimicrobial activity against Aspergillus fumigatus isolate 41 by oxygen consumption method; procedure, shortened: as §6
Aspergillus fumigatus [24] = test: Antimicrobial activity against Aspergillus fumigatus isolate 18 by oxygen consumption method
Procedure, shortened: (§8)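 Conidial suspension in RPMI 1640 broth with posaconazole at 0.25 and 2 μg/ml. Tubes agitated 12 h at 37°C in a biological oxygen monitor. Available oxygen was monitored continuously, and the MIC was assigned from the oxygen quantification.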

Aspergillus fumigatus [25] = test: Antimicrobial activity against Aspergillus fumigatus isolate 27 after 48 hrs by Etest; conditions: isolate 27, 48 h; procedure, shortened: as §2
Aspergillus fumigatus [26] = test: Antimicrobial activity against Aspergillus fumigatus isolate 41 after 24 hrs by Etest; conditions: isolate 41, 24 h; procedure, shortened: as §4
Aspergillus fumigatus [27] = test: Antimicrobial activity against Aspergillus fumigatus isolate 25 by oxygen consumption method; procedure, shortened: as §7
Aspergillus fumigatus [28] = test: Antimicrobial activity against Aspergillus fumigatus isolate 38 after 24 hrs by Etest; conditions: isolate 38, 24 h; procedure, shortened: as §4
Aspergillus fumigatus [29] = test: Antimicrobial activity against Aspergillus fumigatus isolate 15 after 48 hrs by Etest; conditions: isolate 15, 48 h; procedure, shortened: as §5
Aspergillus fumigatus [30] = test: Antimicrobial activity against Aspergillus fumigatus isolate 8 after 48 hrs by Etest; conditions: isolate 8, 48 h
Aspergillus fumigatus [31] = test: Antimicrobial activity against Aspergillus fumigatus isolate 46 after 24 hrs by Etest; conditions: isolate 46, 24 h
Aspergillus fumigatus [32] = test: Antimicrobial activity against Aspergillus fumigatus isolate 14 by oxygen consumption method; procedure, shortened: as §8
Aspergillus fumigatus [33] = test: Antimicrobial activity against Aspergillus fumigatus isolate 21 after 48 hrs by Etest; conditions: isolate 21, 48 h; procedure, shortened: as §2
Aspergillus fumigatus [34] = test: Antimicrobial activity against Aspergillus fumigatus isolate 19 by oxygen consumption method; procedure, shortened: as §8
Aspergillus fumigatus [35] = test: Antimicrobial activity against Aspergillus fumigatus isolate 50 after 48 hrs by Etest; conditions: isolate 50, 48 h
Aspergillus fumigatus [36] = test: Antimicrobial activity against Aspergillus fumigatus isolate 45 by oxygen consumption method
Aspergillus fumigatus [37] = test: Antimicrobial activity against Aspergillus fumigatus isolate 4 by CLSI M38-A2 broth microdilution method
Procedure, shortened: (§9)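 CLSI M38-A2 broth microdilution with posaconazole. MIC taken as the lowest concentration with no visible growth at 48 h. C. parapsilosis ATCC 22019 and C. krusei ATCC 6258 were included as QC strains in every run.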

Aspergillus fumigatus [38] = test: Antimicrobial activity against Aspergillus fumigatus isolate 20 by CLSI M38-A2 broth microdilution method; procedure, shortened: as §1
Aspergillus fumigatus [39] = test: Antimicrobial activity against Aspergillus fumigatus isolate 38 by CLSI M38-A2 broth microdilution method; procedure, shortened: as §9
Aspergillus fumigatus [40] = test: Antimicrobial activity against Aspergillus fumigatus isolate 7 by CLSI M38-A2 broth microdilution method
Aspergillus fumigatus [41] = test: Antimicrobial activity against Aspergillus fumigatus isolate 47 after 24 hrs by Etest; conditions: isolate 47, 24 h
Aspergillus fumigatus [42] = test: Antimicrobial activity against Aspergillus fumigatus isolate 49 by CLSI M38-A2 broth microdilution method
Aspergillus fumigatus [43] = test: Antimicrobial activity against Aspergillus fumigatus isolate 23 after 24 hrs by Etest; conditions: isolate 23, 24 h; procedure, shortened: as §3
Aspergillus fumigatus [44] = test: Antimicrobial activity against Aspergillus fumigatus isolate 20 by oxygen consumption method; procedure, shortened: as §7
Aspergillus fumigatus [45] = test: Antimicrobial activity against Aspergillus fumigatus isolate 8 by CLSI M38-A2 broth microdilution method
Aspergillus fumigatus [46] = test: Antimicrobial activity against Aspergillus fumigatus isolate 34 by CLSI M38-A2 broth microdilution method; procedure, shortened: as §9

Measured: MIC

CC[C@@H]([C@H](C)O)n1ncn(-c2ccc(N3CCN(c4ccc(OC[C@@H]5CO[C@@](Cn6cncn6)(c6ccc(F)cc6F)C5)cc4)CC3)cc2)c1=O [POSACONAZOLE]
≤ 0.25 µg/mL: Aspergillus fumigatus [1] | Aspergillus fumigatus [13] | Aspergillus fumigatus [15] | Aspergillus fumigatus [23] | Aspergillus fumigatus [24] | Aspergillus fumigatus [27] | Aspergillus fumigatus [32] | Aspergillus fumigatus [44]
≤ 0.03 µg/mL: Aspergillus fumigatus [6] | Aspergillus fumigatus [17] | Aspergillus fumigatus [26] | Aspergillus fumigatus [41]
≥ 0.5 µg/mL: Aspergillus fumigatus [14] | Aspergillus fumigatus [34] | Aspergillus fumigatus [36]
0.06 µg/mL: Aspergillus fumigatus [10] | Aspergillus fumigatus [20] | Aspergillus fumigatus [21] | Aspergillus fumigatus [28] | Aspergillus fumigatus [29] | Aspergillus fumigatus [37]
0.125 µg/mL: Aspergillus fumigatus [2] | Aspergillus fumigatus [12] | Aspergillus fumigatus [16] | Aspergillus fumigatus [18] | Aspergillus fumigatus [31] | Aspergillus fumigatus [38] | Aspergillus fumigatus [39] | Aspergillus fumigatus [42] | Aspergillus fumigatus [45] | Aspergillus fumigatus [46]
0.5 µg/mL: Aspergillus fumigatus [3] | Aspergillus fumigatus [19]
0.25 µg/mL: all other assays above
